ChEMBL document CHEMBL1137451, “Synthesis and evaluation of antifungal properties of a series of the novel 2-amino-5-oxo-4-phenyl-5,6,7,8-tetrahydroquinoline-3-carbonitrile and its analogues” (Bioorg Med Chem, 2007)

Assays:
Benjaminiella poitrasii [1] = assay: Inhibition of yeast hypha transition at 4 ug/mL after 4 hrs
Benjaminiella poitrasii [2] = assay: Inhibition of Benjaminiella poitrasii chitin synthase at 4 ug/mL
Method in brief: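 Chitin synthase from Benjaminiella poitrasii measured with and without compound at 4 µg/ml, using a non-radioactive chitin synthase assay. Nikkomycin Z used as reference.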

inhibition (Benjaminiella poitrasii [2]): > 90%
SMILES: C[C@@H]([C@H](N)C(=O)N[C@H](C(=O)O)[C@H]1O[C@@H](n2ccc(=O)[nH]c2=O)[C@H](O)[C@@H]1O)[C@H](O)c1ccc(O)cn1 [NIKKOMYCIN]
inhibition at 4 µg/mL (Benjaminiella poitrasii [1]): > 90%
